Measured values taken from ChEMBL document CHEMBL3259707, “Design and synthesis of human ABCB1 (P-glycoprotein) inhibitors by peptide coupling of diverse chemical scaffolds on carboxyl and amino termini of (S)-valine-derived thiazole amino acid” (J Med Chem, 2014).

Columns and labels:
[1] = target: T1, ATP-dependent translocase ABCB1 (Homo sapiens, UniProt P08183); assay: Inhibition of human P-gp
[2] = target: T1, ATP-dependent translocase ABCB1; assay: Inhibition of human wild type P-gp expressed in BacMam virus infected human HeLa cells assessed as calcein-AM accumulation after 10 mins by flow cytometry; assay type: cell-based; conditions: for inhibition (INH): human, 10 min
Method in brief: (§1)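 HeLa cells transduced with BacMam WT-P-gp (10–15 particles/cell); 10 mM butyric acid added after 3–4 h, grown overnight at 37 °C. Trypsinized cells exposed to compound, then 0.5 μM calcein-AM for 10 min at 37 °C in the dark. […] Two independent experiments in triplicate, ± SD.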

[3] = target: T1, ATP-dependent translocase ABCB1; assay: Inhibition of human wild type P-gp expressed in BacMam virus infected human HeLa cells assessed as calcein-AM accumulation at 10 uM after 10 mins by flow cytometry; assay type: cell-based; method in brief: as §1
[4] = Retardation factor of the compound using EtOAc-n-hexane at ratio of 1:1 by thin layer chromatography; assay type: physicochemical
[5] = Retention time of the compound by HPLC analysis; assay type: physicochemical
Method in brief: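 Reverse-phase C18 HPLC, isocratic acetonitrile/water 60:40, 1.0 mL/min, UV 254 nm; purity from major-peak area.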

[6] = Retardation factor of the compound using EtOAc-n-hexane at ratio of 3:2 by thin layer chromatography; assay type: physicochemical
[7] = Inhibition of mouse P-gp
[8] = Cytotoxicity against human SW620 cells assessed as cell survival at 3 uM by MTT assay; assay type: cell-based, SW-620; conditions: read-out: Activity
Method in brief: (§2)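 MTT survival. Cells seeded 5000–6000/well, attached 24 h at 37 °C, 5% CO2; test agent for 72 h; MTT 4 mg/mL stock added, 4 h at 37 °C; formazan dissolved in DMSO, A570 read. Four independent experiments, each in triplicate. SW620/Ad300 is the doxorubicin-selected P-gp subline of SW620; HEK293 grown in DMEM with G418 (2 mg/mL). All cells kept drug-free >2 weeks before assay.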

[9] = Cytotoxicity against human SW620/Ad300 cells overexpressing ABCB1 assessed as cell survival at 3 uM by MTT assay; assay type: ADME, cell-based, SW-620; conditions: SW620/Ad300 cells that overexpress ABCB1, read-out: Activity; method in brief: as §2
[10] = Cytotoxicity against human HEK293 cells assessed as cell survival at 3 uM by MTT assay; assay type: cell-based; conditions: read-out: Activity; method in brief: as §2
[11] = Cytotoxicity against human HEK293 cells overexpressing human ABCB1 assessed as cell survival at 3 uM by MTT assay; assay type: ADME, cell-based; conditions: HEK293 cells that overexpress human ABCB1, read-out: Activity
Method in brief: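 HEK293 cells stably transfected with human ABCB1 cDNA, kept in DMEM with G418 (2 mg/mL) and drug-free for over 2 weeks. Cells seeded at 5000–6000/well, attached 24 h at 37 °C, 5% CO2, then exposed 72 h to modulator. MTT (4 mg/mL) added for 4 h, formazan dissolved in DMSO, absorbance read at 570 nm. Four independent experiments, each in triplicate.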

[12] = target: T1, ATP-dependent translocase ABCB1; assay: Displacement of […] from ABCB1 (unknown origin) expressed in High Five insect cell membrane preincubated for 10 mins by autoradiography
Method in brief: (§3)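 Compound 0–20 μM, 10 min at 37 °C. Then [125I]-IAAP (2200 Ci/mmol; 4–6 nM) added for 5 min under minimal light. UV 365 nm for 10 min, labeling read by autoradiography. Two independent experiments; curve fitted by one-phase decay.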

[13] = target: T1, ATP-dependent translocase ABCB1; assay: Displacement of […] from ABCB1 (unknown origin) expressed in High Five insect cell membrane at >5 uM preincubated for 10 mins by autoradiography; conditions: human; method in brief: as §3

T1 sequence (P08183 whole entry): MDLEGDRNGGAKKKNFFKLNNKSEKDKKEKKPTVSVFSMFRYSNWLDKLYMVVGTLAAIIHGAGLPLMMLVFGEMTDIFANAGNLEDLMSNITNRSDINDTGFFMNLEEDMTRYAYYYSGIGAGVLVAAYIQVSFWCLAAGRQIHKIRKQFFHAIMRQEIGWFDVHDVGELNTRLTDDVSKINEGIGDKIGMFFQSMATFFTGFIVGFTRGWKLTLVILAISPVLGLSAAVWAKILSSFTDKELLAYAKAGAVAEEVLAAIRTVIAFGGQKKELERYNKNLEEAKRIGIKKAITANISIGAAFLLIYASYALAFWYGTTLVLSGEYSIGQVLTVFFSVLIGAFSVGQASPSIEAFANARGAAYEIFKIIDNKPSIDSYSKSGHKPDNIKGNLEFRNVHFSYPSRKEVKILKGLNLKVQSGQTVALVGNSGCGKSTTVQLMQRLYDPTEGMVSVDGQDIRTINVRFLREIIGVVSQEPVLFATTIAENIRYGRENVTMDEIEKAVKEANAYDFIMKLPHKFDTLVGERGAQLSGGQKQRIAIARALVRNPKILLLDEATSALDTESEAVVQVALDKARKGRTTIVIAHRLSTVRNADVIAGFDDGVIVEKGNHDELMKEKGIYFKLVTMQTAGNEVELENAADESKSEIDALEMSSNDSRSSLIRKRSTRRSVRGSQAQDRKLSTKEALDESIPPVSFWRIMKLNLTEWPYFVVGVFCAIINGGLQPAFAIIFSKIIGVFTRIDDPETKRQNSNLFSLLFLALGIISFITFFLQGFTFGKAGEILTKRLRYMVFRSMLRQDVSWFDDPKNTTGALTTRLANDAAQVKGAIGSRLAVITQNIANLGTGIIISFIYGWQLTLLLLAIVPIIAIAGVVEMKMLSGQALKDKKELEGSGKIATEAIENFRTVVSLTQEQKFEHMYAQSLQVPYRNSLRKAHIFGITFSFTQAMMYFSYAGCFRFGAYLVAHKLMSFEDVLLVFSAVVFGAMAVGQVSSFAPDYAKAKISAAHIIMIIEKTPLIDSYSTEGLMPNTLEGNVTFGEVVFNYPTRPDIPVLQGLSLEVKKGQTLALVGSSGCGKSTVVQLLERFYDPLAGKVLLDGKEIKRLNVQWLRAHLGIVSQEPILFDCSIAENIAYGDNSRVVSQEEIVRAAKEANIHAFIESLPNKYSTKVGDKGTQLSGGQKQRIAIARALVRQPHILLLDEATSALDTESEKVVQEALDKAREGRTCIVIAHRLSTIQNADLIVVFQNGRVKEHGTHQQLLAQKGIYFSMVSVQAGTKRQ

Compound	inhibition (INH) [3] [%]	Rf [4]	Retention_time [5] [min]	Rf [6]	other results
CCOC(=O)c1csc([C@@H](NC(=O)c2csc([C@@H](NC(=O)c3csc([C@@H](NC(=O)OC(C)(C)C)C(C)C)n3)C(C)C)n2)C(C)C)n1					IC50 [1]: 1500 nM
COc1ccc(C(C)NC(=O)c2csc([C@@H](NC(=O)c3csc([C@@H](NC(=O)OC(C)(C)C)C(C)C)n3)C(C)C)n2)cc1 (stereo not given in full)					IC50 [2]: 2000 nM
COc1ccc(CNC(=O)c2csc([C@@H](NC(=O)c3csc([C@@H](NC(=O)OC(C)(C)C)C(C)C)n3)C(C)C)n2)c(OC)c1					IC50 ([2]; hela): 2000 nM
COc1cc2c(cc1OC)C(=O)C(CC1CCN(C(=O)c3csc([C@@H](NC(=O)OC(C)(C)C)C(C)C)n3)CC1)C2 (stereo not given in full)	15	0.2	4.7		
CCOC(=O)c1csc([C@@H](NC(=O)c2cnc3ccccc3c2)C(C)C)n1	2	0.4	3.3		
CCOC(=O)c1csc([C@@H](NC(=O)/C=C/c2ccc(OC)c(OC)c2)C(C)C)n1	11	0.5	3.4		
CCOC(=O)c1csc([C@@H](NC(=O)c2cc(OC)c(OC)c(OC)c2)C(C)C)n1	10	0.6	3.7		
COc1ccc(NC(=O)c2csc([C@@H](NC(=O)c3csc([C@@H](NC(=O)OC(C)(C)C)C(C)C)n3)C(C)C)n2)c(OC)c1		0.55	7.6		IC50 [2]: 2500 nM; inhibition (INH) ([2]; hela): Dose-dependent effect
COc1cc(NC(=O)c2csc([C@@H](NC(=O)c3csc([C@@H](NC(=O)OC(C)(C)C)C(C)C)n3)C(C)C)n2)cc(OC)c1OC		0.45	8		IC50 [2]: 6500 nM; inhibition (INH) ([2]; hela): Dose-dependent effect
CCOC(=O)c1csc([C@@H](NC(=O)c2csc([C@@H](NC(=O)c3ccc(OC)c(OC)c3)C(C)C)n2)C(C)C)n1		0.4	3.5		IC50 [2]: 16000 nM; inhibition (INH) ([2]; hela): Dose-dependent effect
CCOC(=O)c1csc([C@@H](NC(=O)c2csc([C@@H](NC(=O)c3cc(OC)c(OC)c(OC)c3)C(C)C)n2)C(C)C)n1	55	0.4	3.6		
COc1ccc([C@@H](C)NC(=O)c2csc([C@@H](NC(=O)c3cc(OC)c(OC)c(OC)c3)C(C)C)n2)cc1	24	0.45	3.9		
COc1cc(NC(=O)c2csc([C@@H](NC(=O)c3cc(OC)c(OC)c(OC)c3)C(C)C)n2)cc(OC)c1	37	0.55	4.3		
COc1cc(NC(=O)c2csc([C@@H](NC(=O)c3cc(OC)c(OC)c(OC)c3)C(C)C)n2)cc(OC)c1OC	58	0.4	3.3		
COc1cc(CNC(=O)c2csc([C@@H](NC(=O)c3cc(OC)c(OC)c(OC)c3)C(C)C)n2)cc(OC)c1OC	4	0.3	2.7		
COc1cc(C(=O)N[C@H](c2nc(C(=O)NCc3ccc4c(c3)OCO4)cs2)C(C)C)cc(OC)c1OC	20		3.1	0.35	
COc1cc(C(=O)N[C@H](c2nc(C(=O)Nc3ccc4c(c3)OCO4)cs2)C(C)C)cc(OC)c1OC	40		3.5	0.5	
COc1cc2c(cc1OC)CN(C(=O)c1csc([C@@H](NC(=O)c3cc(OC)c(OC)c(OC)c3)C(C)C)n1)CC2	16		2.8	0.3	
COc1cc(C(=O)N[C@H](c2nc(C(=O)NC3Cc4ccccc4C3)cs2)C(C)C)cc(OC)c1OC	47		4.1	0.5	
COc1cc(C(=O)N[C@H](c2nc(C(=O)NCCc3ccccn3)cs2)C(C)C)cc(OC)c1OC	5		2.2	0.2	
COc1cc(C(=O)N[C@H](c2nc(C(=O)NCc3ccc(-c4ccccc4)cc3)cs2)C(C)C)cc(OC)c1OC	23		6.3	0.5	
COc1cc(C(=O)N[C@H](c2nc(C(=O)Nc3ccc(C(=O)c4ccccc4)cc3)cs2)C(C)C)cc(OC)c1OC	18		6.8	0.5	
COc1cc(C(=O)N[C@H](c2nc(C(=O)Nc3ccccc3C(=O)c3ccc(F)cc3)cs2)C(C)C)cc(OC)c1OC	54		9.5	0.4	
CC(C)[C@@H]1NC(=O)c2csc(n2)[C@H](C(C)C)NC(=O)c2csc(n2)[C@H](C(C)C)NC(=O)c2csc1n2					IC50 [7]: 2700 nM; IC50 [1]: 1500 nM; viability at 3 µM [8]: > 85%; viability at 3 µM [9]: > 85%; viability at 3 µM [10]: > 85%; viability at 3 µM [11]: > 85%; inhibition (INH) [12]: Dose-dependent effect; inhibition (INH) [13]: 90%
CC(C)[C@H]1NC(=O)c2csc(n2)[C@@H](C(C)C)NC(=O)c2csc(n2)[C@@H](C(C)C)NC(=O)c2csc1n2					IC50 [7]: 8400 nM
